# Assay outcomes: PubChem BioAssay, The Scripps Research Institute Molecular Screening Center
# An excerpt weighted towards active compounds, which were near 3.7% of everything screened.
# TAAR1 antagonist: antagonists of human TAAR1. actives 1.5% (n = 360,000). Q96RJ0. CHO RD-HGA16 TAAR1, Fluo-8 calcium fluorescence, antagonist. inhibition, % at 3 µM;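 active = inhibition above a per-plate cutoff, the mean inhibition of test compounds on that plate plus 3 SD, cut at about 49% in these data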;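 note: 0% = DMSO plus EC80 beta-PEA response and 100% = DMSO alone without agonist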
# Target sequence (Q96RJ0 whole entry, looked up): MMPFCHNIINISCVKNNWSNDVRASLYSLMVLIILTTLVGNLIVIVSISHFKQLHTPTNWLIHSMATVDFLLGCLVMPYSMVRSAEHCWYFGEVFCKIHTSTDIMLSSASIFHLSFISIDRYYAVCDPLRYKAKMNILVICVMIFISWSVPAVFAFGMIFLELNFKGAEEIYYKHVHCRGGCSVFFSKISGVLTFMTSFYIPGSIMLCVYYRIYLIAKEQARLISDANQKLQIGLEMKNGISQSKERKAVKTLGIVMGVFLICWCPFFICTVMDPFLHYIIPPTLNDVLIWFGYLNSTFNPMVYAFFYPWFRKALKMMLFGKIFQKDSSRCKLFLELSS
#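 System: CHO RD-HGA16 cells bearing hTAAR1. Reagent: EC80 β-phenethylamine stimulus. Schedule: seeding 17-24 h prior, 75-min 37 °C, 30-min RT dye loading. Signal: Fluo-8 intracellular calcium dye fluorescence, real-time kinetic reads. Read-out: % inhibition from peak post-agonist over basal fluorescence ratio. Benchmarks: vehicle wells and EC80 agonist wells. Replicates: n of 1.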
# rCAG RNA binder: molecules binding r(CAG) RNA repeats; actives 1.3% (n = 370,000); inhibition, % at 3 µM; r(CAG) RNA repeat, TO-PRO-1 dye displacement fluorescence;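 active = inhibition above the plate cutoff, the mean of all test compounds on that plate plus 3 SD, cut at about 35% in these data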;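 note: 0% = DMSO alone and 100% = 100 µM mitoxantrone as full dye displacement; higher means more dye released from RNA so lower well fluorescence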
# HCV NS3 hel inh: HCV NS3 helicase inhibition; NS3 helicase DNA unwinding, Cy5 molecular beacon fluorescence; inhibition, % at 10.9 µM; actives 0.56% (n = 290,000); AID 1800;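 active = inhibition above the mean of all tested compounds plus 3 SD, set per campaign, cut at about 35% in these data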;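 note: 0% = DMSO wells and 100% = thioflavine S control wells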
#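 test system = hepatitis C virus NS3 helicase domain fragment enzyme | reagent = annealed dual-labelled DNA beacon duplex, ATP-started | times = 1 h at 25 °C | detection = Cy5 fluorescence, 0 and 60 min reads | read-out basis = percent inhibition from t60/t0 fluorescence ratio | control set = DMSO and thioflavine S | replication = one well per compound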
# TAAR1 ag: agonists of human TAAR1. Q96RJ0. CHO RD-HGA16 TAAR1, Fluo-8 calcium fluorescence; vehicle wells 0%, saturating PEA agonist 100%. activation, % at 3 µM. actives 0.99% (n = 360,000);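 active = activation above the mean activation of all test compounds in the run plus 3 SD, cut at about 38% in these data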
#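 Test system: RD-HGA16 (CHO) cells co-expressing Gα16 and hTAAR1 | Doses: Single dose, 3 µM | Schedule: 17-24 h seeding, 75 min 37 °C dye, 30 min RT | Evaluation: % activation from peak over basal fluorescence ratio, DMSO-to-PEA scaled | Technique: Kinetic Fluo-8 calcium fluorescence | Benchmarks: Low control DMSO, high control PEA (EC100)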
# core dimer inh: HCV core protein dimerization inhibition; TR-FRET GST/Flag-core106 dimerization, 1536-well; actives 0.33% (n = 300,000); inhibition, % at 5 µM;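 active = inhibition above the mean of all tested compounds plus 3 SD, set per screening campaign, cut at about 45% in these data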
#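 Assay system: tagged HCV core106 pair (GST and Flag); medium: KF-containing HEPES buffer, pH 7.45, DTT, CHAPS, BSA; also added: Eu donor and XL665 acceptor anti-tag antibodies; dosing: 5 µM single dose; timing: compound-protein-antibody incubation 4 h at 22.5 °C; signal: TR-FRET 671 and 617 nm emission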
# NS3 helicase cf: HCV NS3 helicase inhibition, confirmation assay | inhibition, % at 10.9 µM | NS3 helicase DNA unwinding, Cy5 molecular beacon fluorescence | AID 1943 | actives 31% (n = 1,600) | shares compounds with HCV NS3 hel inh;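 active = inhibition above the mean of all tested compounds plus 3 SD, cutoff set per campaign, cut at about 36% in these data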
# FID counter trip: counter-screen for HCV NS3 helicase inhibitors: DNA intercalator displacement. shares compounds with HCV NS3 hel inh. DNA fluorescent intercalator displacement, fluorescence. inhibition, % at 7.9 µM. actives 4% (n = 1,600). AID 1945; in the data active = inhibition above about 37%;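 note: 0% = vehicle and 100% = reference compound; higher means more displacement of ethidium bromide from the DNA hairpin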
# DNA FID DR: counter-screen for HCV NS3 helicase inhibitors: DNA intercalator displacement dose response | shares compounds with HCV NS3 hel inh | fluorescent intercalator displacement from DNA, fluorescence | IC50, µM | 120 tested, under 10 active | AID 2172; call rule not given here
# Numbers without * were called inactive; / = no result given.
SMILES,TAAR1 antagonist,rCAG RNA binder,HCV NS3 hel inh,TAAR1 ag,core dimer inh,NS3 helicase cf,FID counter trip,others
Nc1c(C(=O)Nc2ccccc2)sc2nc3c(c(-c4ccco4)c12)CCC3,-7.3,11.4,41.2*,2.8,14.8,-10.1,-16.3,
Cc1cccc(-c2cccc3c4c([nH]c23)[C@@H]2C[C@H](N(C)C(=S)NCCc3ccccc3)[C@H]([C@H](C)O)CN2CC4)c1,/,7.7,/,/,/,/,/,
COc1ccc(-c2nn(-c3ccccc3)cc2/C=N/NC(=O)c2cccc(S(=O)(=O)Nc3ccccc3OC)c2)cc1,7.6,17.6,-3.4,3.9,37.3,/,/,
CCCc1nc(SCC(=O)O)c2sc(=S)n(-c3ccccc3)c2n1,-5.7,19.5,36.8*,-1.4,6.4,1.2,-21.3,
CC1=NN(C(N)=S)C(=O)C1N=Nc1ccccc1O (configuration not stated),17.2,0.7,42.5*,5.4,-6.5,-14.6,16.8,
O=S(=O)(O)c1cccc2c(N=Nc3ccc(O)c4ncccc34)cccc12,/,/,84.2*,/,-16.2,77.4*,8.9,
COc1ccc(NC(=O)c2cc(-c3ccco3)nc3ccccc23)cc1,16.0,9.0,/,6.0,13.3,/,/,
CCCCCN1CCCCC(NC(=O)c2cccc(F)c2)C1=O (configuration not stated),/,-2.5,/,/,/,/,/,
CC(=O)Nc1ccc(NC(=O)CC2Nc3cccc4cccc(c34)NC2=O)cc1 (configuration not stated),8.1,9.9,46.4*,3.3,-17.3,-1.5,1.5,
NC(=O)Cn1c(=O)n(Cc2ccco2)c(=O)c2c3c(sc21)CCCCC3,7.6,12.3,38.7*,7.1,29.9,4.8,-13.0,
O=C(O)CCn1cc(C(=O)O)c(-c2ccccc2)n1,-9.4,-1.4,45.0*,0.9,0.5,-12.3,2.3,
COc1ccc2[nH]c(=O)c(CN(CCO)S(=O)(=O)c3ccc(C)cc3)cc2c1,-2.8,-3.4,6.4,0.4,-0.7,/,/,
CCOC(=O)C(=CNc1ccc(-c2ccco2)c(Cl)c1)C(=O)OCC,-78.0,1.7,42.0*,-2.0,13.4,13.6,-27.5,
CC(=O)Nc1ccc(NC(=O)Nc2ccc3c(c2)N(C)C(=O)CS3)cc1,11.0,4.4,16.4,2.0,12.3,/,/,
Cc1cc(C)cc(NC(=O)NCC2CCN(Cc3cc(C)ccc3C)CC2)c1,-2.6,4.6,-36.2,0.3,-13.0,/,/,
CC(C)C(C)(C#N)NC(=O)CSc1nc2scc(-c3ccco3)c2c(=O)n1-c1ccccc1 (configuration not stated),19.6,15.4,36.4*,9.6,37.6,105.2*,4.4,DNA FID DR=>79.4
COCCCNC(=O)C[C@H]1C[C@@]2(C(=O)OC)C(=C[C@H](COCc3ccccc3)O[C@@H]2C)N(CCc2ccc(OC)c(OC)c2)C1=O,/,-0.5,/,/,/,/,/,
CC(C)(C)C(=O)C1=C(O)C(=O)N(Cc2ccccc2)C1c1ccccc1Cl (configuration not stated),4.1,-2.1,37.8*,0.1,8.3,14.7,-13.2,
O=C(Nc1nc(-c2ccco2)c(-c2ccco2)s1)C1CC(=O)N(c2ccc3c(c2)OCCO3)C1 (configuration not stated),3.8,30.4,39.8*,1.8,31.5,72.2*,27.9,DNA FID DR=>79.4
Cc1cccc(-c2nnc(SCc3cccc4ccccc34)n2-c2ccc(Cl)cc2)c1,/,8.4,/,/,/,/,/,
Clc1cccc(Cl)c1C1Nc2cccc3cccc(c23)N1,-1.0,20.0,74.8*,1.8,37.0,-33.1,20.5,
COc1ccc(C2c3[nH]c4ccccc4c3C[C@H]3C(=O)N(c4ccccc4C(=O)N4CCC(C(=O)O)CC4)C(=O)N23)cc1 (some centres not stated),-19.1,29.0,-0.9,3.8,2.0,/,/,
Oc1ccc(N2CCN(c3ncnc4sc(-c5ccccc5)cc34)CC2)cc1,11.6,15.0,11.0,-0.8,/,/,/,
O=C(COC(=O)/C=C/c1ccco1)Nc1ncc(C(F)(F)F)cc1Cl,2.7,30.4,54.8*,-0.9,23.8,7.3,-18.3,
COc1ccccc1CC(=O)NCC1CCCO1 (configuration not stated),-7.9,3.3,/,2.8,0.3,/,/,
SMILES,TAAR1 antagonist,rCAG RNA binder,HCV NS3 hel inh,TAAR1 ag,core dimer inh,NS3 helicase cf,FID counter trip,others
Cc1ccc(-n2nnnc2SCc2ccc(C(=O)O)cc2)cc1C,-7.6,7.6,37.2*,4.3,-8.1,-14.0,-7.0,
CCCCC1=CC2=CC(=O)C(C)(OC(=O)CC)C(=O)C2=CO1 (configuration not stated),15.4,23.9,/,1.4,17.7,/,/,
O=C(Nc1nc2c(F)cc(F)cc2s1)C1CC(=O)N(Cc2ccco2)C1 (configuration not stated),-18.8,6.9,40.9*,1.6,20.8,-8.2,-27.2,
CCCOc1ccc(/C(O)=C2\C(=O)C(=O)N(c3ccccn3)C2c2ccccc2F)cc1C (configuration not stated),2.4,16.8,47.5*,33.0,4.2,94.2*,-30.7,DNA FID DR=>79.4
CC(C)CNc1cccc2c1S(=O)(=O)N[C@@H](CC(C)C)CO2,-11.3,-1.3,/,1.4,/,/,/,
C=C(C)[C@@H]1CC2=C(OC)C(CC=C(C)C)(CC=C(C)C)C(=O)C(C(=O)c3ccccc3)=C2O1,/,9.8,/,/,/,/,/,
c1ccc(C2Nc3cccc4cccc(c34)N2)cc1,-6.2,15.5,14.8,0.8,3.0,/,/,
COc1cccc(-c2nnc(SCC(=O)Nc3cccc4ccccc34)n2Cc2ccco2)c1,/,5.7,/,/,/,/,/,
CC(=O)N1C[C@H]2CON(C)[C@H]2C[C@H]1c1ccccc1-c1ccccc1,-19.5,3.1,/,1.3,/,/,/,
